Results from ChEMBL document CHEMBL1157526, “Development of novel beta-amyloid probes based on 3,5-diphenyl-1,2,4-oxadiazole” (Bioorg Med Chem, 2008).

Assays:
[1] = Displacement of [125I]IMPY from amyloid beta (1-42) aggregates
Method in brief: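 Synthetic Aβ(1–42) dissolved at 0.25 mg/mL in 10 mM sodium phosphate, 1 mM EDTA, pH 7.4, aggregated 42 h at 37 °C with gentle constant shaking. Competition against [125I]IMPY (2200 Ci/mmol, >95% radiochemical purity). Filter-bound radioactivity gamma-counted, specific binding under 15% of total. IC50 from displacement curves, Ki by Cheng-Prusoff. Mean ± SEM of 3–6 independent experiments.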

Heart [2] = assay: Biodistribution in ddY mouse heart at 0.5 uCi, iv after 2 mins; format: ADME, organism-based; settings: in vivo
Method in brief: (§1)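 Normal male-unspecified ddY mice (5-week-old, 22–25 g) given radioiodinated ligand by tail-vein injection, killed at set times post-injection. Organs removed and weighed, radioactivity counted in a gamma counter. Expressed as % injected dose per gram, stomach as % injected dose per organ. Mean (s.d.) of 3–5 animals per time point.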

Liver [3] = assay: Biodistribution in ddY mouse liver at 0.5 uCi, iv after 30 mins; format: ADME, organism-based; settings: in vivo, 0.5 h; method in brief: as §1
Kidney [4] = assay: Biodistribution in ddY mouse kidney at 0.5 uCi, iv after 10 mins; format: ADME, organism-based; settings: in vivo; method in brief: as §1
Intestine [5] = assay: Biodistribution in ddY mouse intestine at 0.5 uCi, iv after 10 mins; format: ADME, organism-based; settings: in vivo; method in brief: as §1
Brain [6] = assay: Biodistribution in ddY mouse brain at 0.5 uCi, iv after 10 mins; format: ADME, organism-based; settings: in vivo; method in brief: as §1
Liver [7] = assay: Biodistribution in ddY mouse liver at 0.5 uCi, iv after 60 mins; format: ADME, organism-based; settings: in vivo, 1 h; method in brief: as §1
Spleen [8] = assay: Biodistribution in ddY mouse spleen at 0.5 uCi, iv after 2 mins; format: ADME, organism-based; settings: in vivo; method in brief: as §1
Spleen [9] = assay: Biodistribution in ddY mouse spleen at 0.5 uCi, iv after 10 mins; format: ADME, organism-based; settings: in vivo; method in brief: as §1
Liver [10] = assay: Biodistribution in ddY mouse liver at 0.5 uCi, iv after 2 mins; format: ADME, organism-based; settings: in vivo; method in brief: as §1
Liver [11] = assay: Biodistribution in ddY mouse liver at 0.5 uCi, iv after 10 mins; format: ADME, organism-based; settings: in vivo; method in brief: as §1
Heart [12] = assay: Biodistribution in ddY mouse heart at 0.5 uCi, iv after 60 mins; format: ADME, organism-based; settings: in vivo, 1 h; method in brief: as §1
Blood [13] = assay: Biodistribution in ddY mouse blood at 0.5 uCi, iv after 30 mins; format: ADME, organism-based; settings: in vivo, 0.5 h; method in brief: as §1
Kidney [14] = assay: Biodistribution in ddY mouse kidney at 0.5 uCi, iv after 30 mins; format: ADME, organism-based; settings: in vivo, 0.5 h; method in brief: as §1
Pancreas [15] = assay: Biodistribution in ddY mouse pancreas at 0.5 uCi, iv after 2 mins; format: ADME, organism-based; settings: in vivo; method in brief: as §1
Heart [16] = assay: Biodistribution in ddY mouse heart at 0.5 uCi, iv after 30 mins; format: ADME, organism-based; settings: in vivo, 0.5 h; method in brief: as §1
Brain [17] = assay: Biodistribution in ddY mouse brain at 0.5 uCi, iv after 30 mins; format: ADME, organism-based; settings: in vivo, 0.5 h; method in brief: as §1
Pancreas [18] = assay: Biodistribution in ddY mouse pancreas at 0.5 uCi, iv after 60 mins; format: ADME, organism-based; settings: in vivo, 1 h; method in brief: as §1
Pancreas [19] = assay: Biodistribution in ddY mouse pancreas at 0.5 uCi, iv after 10 mins; format: ADME, organism-based; settings: in vivo; method in brief: as §1
Spleen [20] = assay: Biodistribution in ddY mouse spleen at 0.5 uCi, iv after 30 mins; format: ADME, organism-based; settings: in vivo, 0.5 h; method in brief: as §1
Spleen [21] = assay: Biodistribution in ddY mouse spleen at 0.5 uCi, iv after 60 mins; format: ADME, organism-based; settings: in vivo, 1 h; method in brief: as §1
Blood [22] = assay: Biodistribution in ddY mouse blood at 0.5 uCi, iv after 2 mins; format: ADME, organism-based; settings: in vivo; method in brief: as §1
Intestine [23] = assay: Biodistribution in ddY mouse intestine at 0.5 uCi, iv after 30 mins; format: ADME, organism-based; settings: in vivo, 0.5 h; method in brief: as §1
Blood [24] = assay: Biodistribution in ddY mouse blood at 0.5 uCi, iv after 60 mins; format: ADME, organism-based; settings: in vivo, 1 h; method in brief: as §1
Heart [25] = assay: Biodistribution in ddY mouse heart at 0.5 uCi, iv after 10 mins; format: ADME, organism-based; settings: in vivo; method in brief: as §1
Stomach [26] = assay: Biodistribution in ddY mouse stomach at 0.5 uCi, iv after 30 mins; format: ADME, organism-based; settings: in vivo, 0.5 h; method in brief: as §1
Brain [27] = assay: Biodistribution in ddY mouse brain at 0.5 uCi, iv after 60 mins; format: ADME, organism-based; settings: in vivo, 1 h; method in brief: as §1
Brain [28] = assay: Biodistribution in ddY mouse brain at 0.5 uCi, iv after 2 mins; format: ADME, organism-based; settings: in vivo; method in brief: as §1
Pancreas [29] = assay: Biodistribution in ddY mouse pancreas at 0.5 uCi, iv after 30 mins; format: ADME, organism-based; settings: in vivo, 0.5 h; method in brief: as §1
Kidney [30] = assay: Biodistribution in ddY mouse kidney at 0.5 uCi, iv after 2 mins; format: ADME, organism-based; settings: in vivo; method in brief: as §1
Blood [31] = assay: Biodistribution in ddY mouse blood at 0.5 uCi, iv after 10 mins; format: ADME, organism-based; settings: in vivo; method in brief: as §1
Intestine [32] = assay: Biodistribution in ddY mouse intestine at 0.5 uCi, iv after 2 mins; format: ADME, organism-based; settings: in vivo; method in brief: as §1
Stomach [33] = assay: Biodistribution in ddY mouse stomach at 0.5 uCi, iv after 10 mins; format: ADME, organism-based; settings: in vivo; method in brief: as §1
Stomach [34] = assay: Biodistribution in ddY mouse stomach at 0.5 uCi, iv after 60 mins; format: ADME, organism-based; settings: in vivo, 1 h; method in brief: as §1
Kidney [35] = assay: Biodistribution in ddY mouse kidney at 0.5 uCi, iv after 60 mins; format: ADME, organism-based; settings: in vivo, 1 h; method in brief: as §1
Intestine [36] = assay: Biodistribution in ddY mouse intestine at 0.5 uCi, iv after 60 mins; format: ADME, organism-based; settings: in vivo, 1 h; method in brief: as §1
Stomach [37] = assay: Biodistribution in ddY mouse stomach at 0.5 uCi, iv after 2 mins; format: ADME, organism-based; settings: in vivo; method in brief: as §1

Row | SMILES | Drug uptake (Heart [2]) [% ID/g] | Drug uptake (Liver [3]) [% ID/g] | Drug uptake (Kidney [4]) [% ID/g] | Drug uptake (Intestine [5]) [% ID/g] | Drug uptake (Brain [6]) [% ID/g] | Drug uptake (Liver [7]) [% ID/g] | Drug uptake (Spleen [8]) [% ID/g] | Drug uptake (Spleen [9]) [% ID/g] | Drug uptake (Liver [10]) [% ID/g] | Drug uptake (Liver [11]) [% ID/g] | Drug uptake (Heart [12]) [% ID/g] | Drug uptake (Blood [13]) [% ID/g] | Drug uptake (Kidney [14]) [% ID/g] | Drug uptake (Pancreas [15]) [% ID/g] | Drug uptake (Heart [16]) [% ID/g] | Drug uptake (Brain [17]) [% ID/g] | Drug uptake (Pancreas [18]) [% ID/g] | Drug uptake (Pancreas [19]) [% ID/g] | Drug uptake (Spleen [20]) [% ID/g] | Drug uptake (Spleen [21]) [% ID/g] | further results
1 | COc1ccc(-c2nc(-c3ccc(I)cc3)no2)cc1 |  |  |  |  |  |  |  |  |  |  |  |  |  |  |  |  |  |  |  |  | Ki [1]: 4.3 nM
2 | CN(C)c1ccc(-c2nc(-c3ccc([125I])cc3)no2)cc1 | 11.04 | 5.89 | 7.67 | 2.4 | 1.45 | 5.15 | 6.26 | 4.56 | 13.94 | 8.27 | 1.24 | 1.79 | 4.81 | 3.17 | 2.2 | 2.23 | 2.47 | 3.8 | 3.11 | 2.41 | Drug uptake (Blood [22]): 5.42 % ID/g; Drug uptake (Intestine [23]): 4.12 % ID/g; Drug uptake (Blood [24]): 1.56 % ID/g; Drug uptake (Heart [25]): 4.81 % ID/g; Drug uptake (Stomach [26]): 4.8 % ID/organ; Drug uptake (Brain [27]): 2.32 % ID/g; Drug uptake (Brain [28]): 1.07 % ID/g; Drug uptake (Pancreas [29]): 2.86 % ID/g; Drug uptake (Kidney [30]): 7.83 % ID/g; Drug uptake (Blood [31]): 2.41 % ID/g; Drug uptake (Intestine [32]): 1.59 % ID/g; Drug uptake (Stomach [33]): 3.28 % ID/organ; Drug uptake (Stomach [34]): 5.75 % ID/organ; Drug uptake (Kidney [35]): 3.31 % ID/g; Drug uptake (Intestine [36]): 5.37 % ID/g; Drug uptake (Stomach [37]): 1.28 % ID/organ
3 | COc1ccc(-c2nc(-c3ccc([125I])cc3)no2)cc1 | 11.3 | 6.13 | 6.22 | 3.53 | 2.76 | 4.44 | 4.41 | 3.62 | 11.92 | 9.35 | 1.35 | 1.23 | 3.85 | 4.55 | 1.84 | 2.82 | 1.45 | 4.94 | 2.13 | 1.34 | Drug uptake (Blood [22]): 1.96 % ID/g; Drug uptake (Intestine [23]): 6.62 % ID/g; Drug uptake (Blood [24]): 1.12 % ID/g; Drug uptake (Heart [25]): 4.44 % ID/g; Drug uptake (Stomach [26]): 2.46 % ID/organ; Drug uptake (Brain [27]): 2.01 % ID/g; Drug uptake (Brain [28]): 2.06 % ID/g; Drug uptake (Pancreas [29]): 2.84 % ID/g; Drug uptake (Kidney [30]): 8.77 % ID/g; Drug uptake (Blood [31]): 1.63 % ID/g; Drug uptake (Intestine [32]): 1.7 % ID/g; Drug uptake (Stomach [33]): 1.64 % ID/organ; Drug uptake (Stomach [34]): 3.16 % ID/organ; Drug uptake (Kidney [35]): 2.95 % ID/g; Drug uptake (Intestine [36]): 8.21 % ID/g; Drug uptake (Stomach [37]): 0.62 % ID/organ
4 | Nc1ccc(-c2nc(-c3ccc(I)cc3)no2)cc1 |  |  |  |  |  |  |  |  |  |  |  |  |  |  |  |  |  |  |  |  | Ki [1]: 14.2 nM
5 | Nc1ccc(-c2nc(-c3ccc([125I])cc3)no2)cc1 | 9.29 | 14.89 | 6.94 | 3.08 | 2.48 | 12.33 | 6.13 | 8.87 | 21.36 | 17.37 | 3.51 | 3.09 | 5.86 | 3.69 | 3.48 | 3.32 | 2.83 | 3.88 | 6.89 | 5.02 | Drug uptake (Blood [22]): 4.55 % ID/g; Drug uptake (Intestine [23]): 5.84 % ID/g; Drug uptake (Blood [24]): 2.99 % ID/g; Drug uptake (Heart [25]): 4.02 % ID/g; Drug uptake (Stomach [26]): 4.05 % ID/organ; Drug uptake (Brain [27]): 3.29 % ID/g; Drug uptake (Brain [28]): 1.61 % ID/g; Drug uptake (Pancreas [29]): 3.36 % ID/g; Drug uptake (Kidney [30]): 8.24 % ID/g; Drug uptake (Blood [31]): 2.32 % ID/g; Drug uptake (Intestine [32]): 1.5 % ID/g; Drug uptake (Stomach [33]): 1.7 % ID/organ; Drug uptake (Stomach [34]): 5.15 % ID/organ; Drug uptake (Kidney [35]): 5.15 % ID/g; Drug uptake (Intestine [36]): 8.33 % ID/g; Drug uptake (Stomach [37]): 0.92 % ID/organ
